# ChEMBL document CHEMBL1158589, “Benzimidazole and imidazole inhibitors of histone deacetylases: Synthesis and biological activity” (Bioorg Med Chem Lett, 2010)
# Activity calls are given as the source filed them. The calls are words filed in the database; no cut-off is given here.
# Tests used:
# [1] = test system: HCT-116; assay: Antitumor activity against human HCT116 cells xenografted in mouse assessed as tumor growth inhibition at 25 mg/kg, ip qd for 5 days per week; format: functional; conditions: route intraperitoneal
# Procedure, shortened: (§1)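 Human HCT116 colon xenografts in mice; intraperitoneal dosing qdx5 per week, 15 doses in total. %T/C calculated when vehicle-treated mice reached 1 g median tumor size, 10 days after the last dose.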
# [2] = test system: Mus musculus; assay: Toxicity in human HCT116 cells xenografted mouse assessed as change in body weight at 40 mg/kg, […]; format: organism-based, HCT-116; design: dose 40 mg/kg, route intraperitoneal; conditions: in vivo, ip, 120 h
# [3] = test system: PANC-1; assay: Induction of histone H3 hyperacetylation in human PANC1 cells xenografted in mouse at 50 mg/kg, ip; format: functional, organism-based; design: dose 50 mg/kg
# Procedure, shortened: (§2)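 Mice bearing PANC-1 tumors given a single intraperitoneal dose of 50 mg/kg, vehicle control. Tumors harvested at set time points up to about 24 h. Whole tissue lysates Western blotted with antibodies to acetylated histone H3 or H4, actin as loading control.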
# [4] = test system: HCT-116; assay: Antitumor activity against human HCT116 cells xenografted in mouse assessed as tumor growth inhibition at 15 mg/kg, ip qd for 5 days per week; format: functional; conditions: route intraperitoneal; procedure, shortened: as §1
# [5] = Inhibition of HDAC assessed as induction of p21WAF1 expression in engineered cell line by luciferase reporter gene assay
# [6] = test system: PANC-1; assay: Induction of histone H4 hyperacetylation in human PANC1 cells xenografted in mouse at 50 mg/kg, ip; format: functional, organism-based; design: dose 50 mg/kg; procedure, shortened: as §2
# [7] = test system: HL-60; assay: Cytotoxicity against human HL60 cells assessed as NADH level after 72 hrs by MTS cells; format: functional, cell-based; conditions: HL-60, 72 h
# Procedure, shortened: (§3)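 Human A549 lung, HL60 leukemia and PC3 prostate cancer lines incubated with compound for 72 h. Viability read by MTS colorimetric assay from remaining NADH; EC50 calculated; mean of at least two experiments.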
# [8] = test system: HCT-116; assay: Antitumor activity against human HCT116 cells xenografted in mouse assessed as tumor growth inhibition at 40 mg/kg, ip qd for 5 days per week; format: functional; conditions: route intraperitoneal; procedure, shortened: as §1
# [9] = test system: A549; assay: Cytotoxicity against human A549 cells assessed as NADH level after 72 hrs by MTS cells; format: functional, cell-based; conditions: A549, 72 h; procedure, shortened: as §3
# [10] = test system: HL-60; assay: Induction of histone H3 hyperacetylation in human HL60 cells after 4 hrs by Western blotting; format: functional, cell-based; conditions: HL-60, 4 h
# Procedure, shortened: (§4)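 HL60 leukemia cells exposed 4 h to 2.5-fold serial dilutions of compound, DMSO control. Whole-cell lysates Western blotted for acetylated histone H3 and H4, PCNA as loading control. Signals quantified to give the half-maximal response concentration.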
# [11] = test system: PC-3; assay: Cytotoxicity against human PC3 cells assessed as NADH level after 72 hrs by MTS cells; format: functional, cell-based; conditions: PC-3, 72 h; procedure, shortened: as §3
# [12] = molecular target: T1, Protein deacetylase HDAC6 (Homo sapiens, UniProt Q9UBN7); assay: Inhibition of human recombinant HDAC6
# T1 sequence (Q9UBN7 whole entry): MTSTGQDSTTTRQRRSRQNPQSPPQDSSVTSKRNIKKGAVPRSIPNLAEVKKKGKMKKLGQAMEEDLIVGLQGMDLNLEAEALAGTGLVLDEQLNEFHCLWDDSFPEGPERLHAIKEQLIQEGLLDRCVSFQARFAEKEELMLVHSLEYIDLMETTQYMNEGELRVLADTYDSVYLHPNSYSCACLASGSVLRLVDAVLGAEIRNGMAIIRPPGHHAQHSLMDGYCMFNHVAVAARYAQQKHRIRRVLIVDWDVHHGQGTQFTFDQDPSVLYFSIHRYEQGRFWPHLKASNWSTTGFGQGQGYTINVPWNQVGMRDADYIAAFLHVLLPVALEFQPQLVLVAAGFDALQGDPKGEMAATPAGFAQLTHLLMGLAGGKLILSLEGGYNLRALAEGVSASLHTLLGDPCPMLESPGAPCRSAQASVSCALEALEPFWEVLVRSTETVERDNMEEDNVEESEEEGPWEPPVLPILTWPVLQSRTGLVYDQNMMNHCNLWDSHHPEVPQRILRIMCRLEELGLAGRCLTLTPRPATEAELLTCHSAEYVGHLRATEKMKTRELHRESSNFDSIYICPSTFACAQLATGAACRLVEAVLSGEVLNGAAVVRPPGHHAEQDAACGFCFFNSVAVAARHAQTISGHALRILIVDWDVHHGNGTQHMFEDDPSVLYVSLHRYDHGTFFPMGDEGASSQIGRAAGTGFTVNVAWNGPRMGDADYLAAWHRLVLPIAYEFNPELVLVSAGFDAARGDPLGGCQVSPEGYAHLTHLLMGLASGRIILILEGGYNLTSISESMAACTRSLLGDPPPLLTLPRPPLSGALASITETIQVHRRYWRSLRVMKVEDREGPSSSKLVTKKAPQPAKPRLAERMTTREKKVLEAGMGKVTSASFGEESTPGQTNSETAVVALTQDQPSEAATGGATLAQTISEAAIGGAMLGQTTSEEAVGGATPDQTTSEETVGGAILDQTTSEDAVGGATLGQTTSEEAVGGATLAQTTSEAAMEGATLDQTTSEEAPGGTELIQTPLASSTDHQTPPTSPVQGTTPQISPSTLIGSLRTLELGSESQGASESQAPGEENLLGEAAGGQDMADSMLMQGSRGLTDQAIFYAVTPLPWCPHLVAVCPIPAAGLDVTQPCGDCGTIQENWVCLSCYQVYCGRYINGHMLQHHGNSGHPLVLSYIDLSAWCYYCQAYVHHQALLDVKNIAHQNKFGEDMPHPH
# Procedure, shortened: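 Purified recombinant human HDAC-2 or HDAC-6 at known enzyme concentration with tBOC(Ac)-Lys-AMC as substrate. IC50 is the mean of at least three experiments.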
# [13] = molecular target: T2, Histone deacetylase 8 (Homo sapiens, UniProt Q9BY41); assay: Inhibition of human recombinant HDAC8
# T2 sequence (Q9BY41 whole entry): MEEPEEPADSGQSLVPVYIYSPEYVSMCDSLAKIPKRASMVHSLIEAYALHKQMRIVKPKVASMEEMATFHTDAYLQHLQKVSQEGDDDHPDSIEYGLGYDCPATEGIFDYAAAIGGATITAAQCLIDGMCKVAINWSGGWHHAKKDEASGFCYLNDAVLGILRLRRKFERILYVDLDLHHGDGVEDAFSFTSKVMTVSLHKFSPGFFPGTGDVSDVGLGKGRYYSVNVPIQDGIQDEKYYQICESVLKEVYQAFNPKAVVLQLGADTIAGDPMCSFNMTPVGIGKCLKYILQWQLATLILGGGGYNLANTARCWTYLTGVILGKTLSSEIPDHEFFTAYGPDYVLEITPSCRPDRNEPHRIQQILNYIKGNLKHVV
# [14] = test system: Mus musculus; assay: Toxicity in human HCT116 cells xenografted mouse assessed as change in body weight at 25 mg/kg, […]; format: organism-based, HCT-116; design: dose 25 mg/kg, route intraperitoneal; conditions: in vivo, ip, 120 h
# [15] = test system: Mus musculus; assay: Toxicity in human HCT116 cells xenografted mouse assessed as change in body weight at 15 mg/kg, […]; format: organism-based, HCT-116; design: dose 15 mg/kg, route intraperitoneal; conditions: in vivo, ip, 120 h
# [16] = test system: HL-60; assay: Induction of histone H4 hyperacetylation in human HL60 cells after 4 hrs by Western blotting; format: functional, cell-based; conditions: HL-60, 4 h; procedure, shortened: as §4
EC50 [5] [µM],EC50 [10] [µM],IC50 [12] [µM],IC50 [13] [µM],EC50 [16] [µM],Structure (SMILES),T/C [1] [%],Activity [2] [%],Activity [3],T/C [4] [%],Activity [6],EC50 [7] [µM],T/C [8] [%],EC50 [9] [µM],EC50 [11] [µM],Activity [14] [%],Activity [15] [%]
1,0.1,0.1,0.2,0.11,CN1CCC[C@@H](n2c(-c3cccc(/C=C/C(=O)NO)c3)nc3ccccc32)C1,47,-3.6,Active,66,Active,0.04,45,0.3,0.05,-2.5,1.7
,,0.063,0.079,,Cc1c(-c2ccccc2)nc(-c2cccc(/C=C/C(=O)NO)c2)n1CCN1CCOCC1,,,,,,0.3,,6.3,1,,
,,0.12,0.1,,CCN1CCC[C@@H](n2c(-c3cccc(/C=C/C(=O)NO)c3)nc(C)c2C)C1,,,,,,0.04,,0.3,0.08,,
,,0.025,0.05,,O=C(/C=C/c1cccc(-c2nc3ccccc3n2C2CCCCC2)c1)NO,,,,,,0.5,,3.1,1.6,,
,,0.05,0.16,,CN1CCC[C@H](n2c(-c3cccc(/C=C/C(=O)NO)c3)nc3ccccc32)C1,,,,,,0.16,,1.2,0.3,,
,,0.079,0.1,,Cn1c(-c2cccc(/C=C/C(=O)NO)c2)nc2ccccc21,,,,,,2,,12,7.9,,
,,0.079,0.12,,O=C(/C=C/c1cccc(-c2nc3ccccc3n2[C@@H]2CCCNC2)c1)NO,,,,,,0.1,,1,0.1,,
,,0.079,0.12,,CCN1CCC[C@@H](n2c(-c3cccc(/C=C/C(=O)NO)c3)nc3ccccc32)C1,,,,,,0.03,,0.2,0.05,,
,,0.063,0.04,,O=C(/C=C/c1cccc(-c2nc3ccccc3n2Cc2ccccc2)c1)NO,,,,,,5,,6.3,1.2,,
,,0.079,0.12,,CCN1CCCC(n2c(-c3cccc(/C=C/C(=O)NO)c3)nc3ccccc32)C1 (racemic),,,,,,0.06,,0.5,0.1,,

Structure (SMILES),EC50 [5] [µM],EC50 [10] [µM],IC50 [12] [µM],IC50 [13] [µM],EC50 [16] [µM],T/C [1] [%],Activity [2] [%],Activity [3],T/C [4] [%],Activity [6],EC50 [7] [µM],T/C [8] [%],EC50 [9] [µM],EC50 [11] [µM],Activity [14] [%],Activity [15] [%]
Cc1nc(-c2cccc(/C=C/C(=O)NO)c2)n(CCc2ccccc2)c1Cc1ccccc1,,,0.05,0.02,,,,,,,0.05,,0.3,0.2,,
Cc1nc(-c2cccc(/C=C/C(=O)NO)c2)n([C@@H]2CCCN(C(C)C)C2)c1-c1ccccc1,,,0.1,0.04,,,,,,,0.03,,0.4,0.2,,
C[C@H](c1ccccc1)n1c(-c2cccc(/C=C/C(=O)NO)c2)nc2ccccc21,,,0.04,0.02,,,,,,,3.1,,16,10,,
CCN1CCC[C@@H](n2c(-c3cccc(/C=C/C(=O)NO)c3)nc(Cc3ccccc3)c2C)C1,,,0.1,0.05,,,,,,,0.03,,0.1,0.04,,
